Ki, EC50 and Efficacy data for 38 compounds are collected here from ChEMBL document CHEMBL1149338, “Synthesis and in vitro evaluation of salvinorin A analogues: effect of configuration at C(2) and substitution at C(18)” (Bioorg Med Chem Lett, 2006).

Assay [1] concerns the target T1, Kappa-type opioid receptor (Homo sapiens, UniProt P41145). Put plainly: Inhibition of [3H]diprenorphine binding to human KOR expressed in CHO cells. The class given is cell-based. The method in brief: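 Affinity: membranes from CHO cells stably transfected with human κ-opioid receptor; competitive inhibition of [3H]diprenorphine binding; Ki values; mean of at least three independent experiments, each in duplicate.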

In assay [2] the target is T1, Kappa-type opioid receptor. Description: Enhancement of [35S]GTP-gamma-S binding to human KOR expressed in CHO cells. Type of assay: functional, cell-based. On the technique in general: Binding of GTPγS marks nucleotide exchange on a G protein.
Assay [3] concerns the target T1, Kappa-type opioid receptor. Description: Enhancement of [35S]GTP-gamma-S binding to human KOR expressed in CHO cells relative to U50,488H. The class given is functional, cell-based.
Assay [4] has as its target T1, Kappa-type opioid receptor. Description: Enhancement of [35S]GTP-gamma-S binding to human KOR expressed in CHO cells relative to U50,488H at 10 uM. Type of assay: functional, cell-based.

T1 sequence (P41145 whole entry): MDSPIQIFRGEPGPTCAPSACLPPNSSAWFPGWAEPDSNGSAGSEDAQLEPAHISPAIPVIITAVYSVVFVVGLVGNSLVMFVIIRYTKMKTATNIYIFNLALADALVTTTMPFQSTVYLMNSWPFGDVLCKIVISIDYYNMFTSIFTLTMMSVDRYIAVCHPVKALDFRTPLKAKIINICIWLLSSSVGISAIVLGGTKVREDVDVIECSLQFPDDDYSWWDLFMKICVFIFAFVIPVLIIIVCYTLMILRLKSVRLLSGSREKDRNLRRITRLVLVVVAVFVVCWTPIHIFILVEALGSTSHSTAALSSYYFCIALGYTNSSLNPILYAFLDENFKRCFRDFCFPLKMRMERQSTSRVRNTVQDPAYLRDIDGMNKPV

One may read the Ki as the dissociation constant of the complex between target and ligand, obtained from inhibition or displacement. Read a high Ki as lower affinity. In general, EC50 refers to the concentration that produces a half-maximal response. In assay [1], `COC(=O)[C@@H]1C[C@H](N(C)C(C)=O)C(=O)[C@H]2[C@@]1(C)CC[C@H]1C(=O)O[C@H](c3ccoc3)C[C@]21C` showed a Ki of 0.0032 µM. Further, the EC50 in assay [2] was 0.0024 µM. Besides, the Efficacy in assay [3] was determined as 103%.
For `CCN(C(C)=O)[C@H]1C[C@@H](C(=O)OC)[C@]2(C)CC[C@H]3C(=O)O[C@H](c4ccoc4)C[C@]3(C)[C@H]2C1=O` the same measures were 0.0276 µM, 0.0252 µM and 104%.
In assay [1], `COC[C@@H]1C[C@H](OC(C)=O)C(=O)[C@@H]2C3(C)C[C@@H](c4ccoc4)OC[C@H]3C(=O)C[C@@]12C` (stereo partly drawn) displayed a Ki of 0.769 µM. For the same compound, the Efficacy in assay [4] came to 70%.
Take `COC(=O)[C@@H]1C[C@H](OC(C)=O)C(=O)[C@@H]2[C@@]3(C)C[C@@H](c4ccoc4)OC(=O)[C@H]3CC[C@]21C`: in assay [3], the Efficacy stood at 88%.
Compound `COC(=O)[C@@H]1C[C@@H](OC)C(=O)[C@H]2[C@@]1(C)CC[C@H]1C(=O)O[C@H](c3ccoc3)C[C@]21C` displayed a Ki in assay [1] greater than 10 µM.
Still for that read-out and setting: to `CCNC[C@@H]1C[C@H](OC(C)=O)C(=O)[C@@H]2C3(C)C[C@@H](c4ccoc4)OC[C@H]3C(=O)C[C@@]12C` (stereo partly drawn) belongs greater than 10 µM.
Turning to `CNC(=O)[C@@H]1C[C@H](OC(C)=O)C(=O)[C@H]2[C@@]1(C)CC[C@H]1C(=O)O[C@H](c3ccoc3)C[C@]21C`, in assay [1], the Ki was 1.39 µM. Moreover, the Efficacy in assay [4] turned out to be 71%.
For `CCNC(=O)[C@@H]1C[C@H](OC(C)=O)C(=O)[C@@H]2[C@@]3(C)C[C@@H](c4ccoc4)OC(=O)[C@H]3CC[C@]21C`, the inhibitory constant (Ki) in assay [1] was greater than 10 µM.
In assay [1], `CCCC(=O)O[C@@H]1C[C@@H](C(=O)OC)[C@]2(C)CC[C@H]3C(=O)O[C@H](c4ccoc4)C[C@]3(C)[C@H]2C1=O` showed a Ki of 0.665 µM.
Same read-out and setting: under `CC(=O)O[C@H]1C[C@@H](CN(C)C)[C@]2(C)CC(=O)[C@H]3CO[C@H](c4ccoc4)CC3(C)[C@H]2C1=O` (stereo partly drawn) stands greater than 10 µM.
In turn, `CC(=O)O[C@H]1C[C@@H](C(=O)N(C)C)[C@]2(C)CC[C@H]3C(=O)O[C@H](c4ccoc4)C[C@]3(C)[C@H]2C1=O` had a Ki in assay [1] greater than 10 µM.
In turn, `CN[C@H]1C[C@@H](C(=O)OC)[C@]2(C)CC[C@H]3C(=O)O[C@H](c4ccoc4)C[C@]3(C)[C@H]2C1=O` yielded a Ki in assay [1] of 0.328 µM. Also, the EC50 in assay [2] is 0.825 µM. Besides, the Efficacy in assay [3] came to 82%.
Compound `CCNC[C@@H]1C[C@H](OC(C)=O)C(=O)[C@@H]2C3(C)C[C@@H](c4ccoc4)OC[C@@H]3C(=O)C[C@@]12C` (stereo partly drawn) yielded a Ki in assay [1] greater than 10 µM.
Turning to `CCC(=O)N[C@H]1C[C@@H](C(=O)OC)[C@]2(C)CC[C@H]3C(=O)O[C@H](c4ccoc4)C[C@]3(C)[C@H]2C1=O`, in assay [1], the Ki was 0.374 µM. For the same compound, the concentration for a half-maximal effect (EC50) in assay [2] is 0.444 µM. For the same compound, in assay [3], the Efficacy was 109%.
Turning to `COC(=O)[C@@H]1C[C@H](NC(C)C)C(=O)[C@H]2[C@@]1(C)CC[C@H]1C(=O)O[C@H](c3ccoc3)C[C@]21C`, in assay [1], the Ki came to 0.0176 µM. Moreover, in assay [2], the EC50 was determined as 0.0189 µM.
The compound `CC(=O)O[C@H]1C[C@@H](CO)[C@]2(C)CC(=O)[C@@H]3CO[C@H](c4ccoc4)CC3(C)[C@H]2C1=O` (stereo partly drawn) registered a Ki in assay [1] greater than 10 µM.
Same read-out and setting: to `CCNC(=O)[C@@H]1C[C@H](OC(C)=O)C(=O)[C@H]2[C@@]1(C)CC[C@H]1C(=O)O[C@H](c3ccoc3)C[C@]21C` belongs greater than 10 µM; to `CCC(=O)O[C@@H]1C[C@@H](C(=O)OC)[C@]2(C)CC[C@H]3C(=O)O[C@H](c4ccoc4)C[C@]3(C)[C@H]2C1=O`, 0.641 µM.
`CC(=O)O[C@H]1C[C@@H](CO)[C@]2(C)CC(=O)[C@H]3CO[C@H](c4ccoc4)CC3(C)[C@H]2C1=O` (stereo partly drawn) gave an inhibitory constant (Ki) in assay [1] of 1 µM. For the same compound, the Efficacy in assay [4] was 68%.
Regarding `CCN[C@H]1C[C@@H](C(=O)OC)[C@]2(C)CC[C@H]3C(=O)O[C@H](c4ccoc4)C[C@]3(C)[C@H]2C1=O`, the Ki in assay [1] came to 0.0652 µM. For the same compound, the EC50 in assay [2] was 0.0728 µM.
In turn, `CCC(=O)N(CC)[C@@H]1C[C@@H](C(=O)OC)[C@]2(C)CC[C@H]3C(=O)O[C@H](c4ccoc4)C[C@]3(C)[C@H]2C1=O` came in with a Ki in assay [1] of 0.376 µM. The 50% effective concentration (EC50) in assay [2] came out at 0.857 µM. Besides, the Efficacy in assay [3] was 96%.
The corresponding values for `COC(=O)[C@@H]1C[C@@H](N)C(=O)[C@H]2[C@@]1(C)CC[C@H]1C(=O)O[C@H](c3ccoc3)C[C@]21C` are 0.223 µM, 1.37 µM and 84%.
With `CC(=O)O[C@H]1C[C@@H](C(=O)N(C)C)[C@]2(C)CC[C@@H]3C(=O)O[C@H](c4ccoc4)C[C@]3(C)[C@H]2C1=O`, the Ki in assay [1] was greater than 10 µM.
Still for that read-out and setting: to `CNC(=O)[C@@H]1C[C@H](OC(C)=O)C(=O)[C@@H]2[C@@]3(C)C[C@@H](c4ccoc4)OC(=O)[C@H]3CC[C@]21C` belongs greater than 1 µM.
With `COC(=O)[C@@H]1C[C@@H](N(C)C(C)=O)C(=O)[C@H]2[C@@]1(C)CC[C@H]1C(=O)O[C@H](c3ccoc3)C[C@]21C`, the Efficacy in assay [3] was 106%.
`CCC(=O)N(C)[C@@H]1C[C@@H](C(=O)OC)[C@]2(C)CC[C@H]3C(=O)O[C@H](c4ccoc4)C[C@]3(C)[C@H]2C1=O` returned a Ki in assay [1] of 0.0069 µM. The EC50 in assay [2] was 0.0126 µM.
In assay [1], `CCC(=O)N[C@@H]1C[C@@H](C(=O)OC)[C@]2(C)CC[C@H]3C(=O)O[C@H](c4ccoc4)C[C@]3(C)[C@H]2C1=O` had a Ki of 0.117 µM. The EC50 in assay [2] stood at 0.718 µM. For the same compound, the Efficacy in assay [3] was 102%.
For `CC(=O)O[C@H]1C[C@@H](CN(C)C)[C@]2(C)CC(=O)[C@@H]3CO[C@H](c4ccoc4)CC3(C)[C@H]2C1=O` (stereo partly drawn), the Ki in assay [1] is greater than 10 µM.
Still for that read-out and setting: to `CNC[C@@H]1C[C@H](OC(C)=O)C(=O)[C@@H]2C3(C)C[C@@H](c4ccoc4)OC[C@H]3C(=O)C[C@@]12C` (stereo partly drawn) belongs greater than 10 µM.
As to `CCC(=O)N(CC)[C@H]1C[C@@H](C(=O)OC)[C@]2(C)CC[C@H]3C(=O)O[C@H](c4ccoc4)C[C@]3(C)[C@H]2C1=O`, in assay [1], the Ki is 0.0381 µM. Moreover, the EC50 in assay [2] stood at 0.0372 µM. Besides, the Efficacy in assay [3] was found to be 100%.
With `COC(=O)[C@@H]1C[C@@H](NC(C)C)C(=O)[C@H]2[C@@]1(C)CC[C@H]1C(=O)O[C@H](c3ccoc3)C[C@]21C`, the Ki in assay [1] came to 0.0023 µM. Also, the EC50 in assay [2] is 0.0072 µM.
For `COC(=O)[C@@H]1C[C@H](NC(C)=O)C(=O)[C@H]2[C@@]1(C)CC[C@H]1C(=O)O[C@H](c3ccoc3)C[C@]21C` the same measures were 0.149 µM and 0.188 µM.
For `CCC(=O)N(C)[C@H]1C[C@@H](C(=O)OC)[C@]2(C)CC[C@H]3C(=O)O[C@H](c4ccoc4)C[C@]3(C)[C@H]2C1=O` the same measures were 0.0016 µM and 0.00075 µM.
For `COC(=O)[C@@H]1C[C@@H](NC(C)=O)C(=O)[C@H]2[C@@]1(C)CC[C@H]1C(=O)O[C@H](c3ccoc3)C[C@]21C` the same measures were 0.332 µM and 0.339 µM.
Regarding `CCO[C@@H]1C[C@@H](C(=O)OC)[C@]2(C)CC[C@H]3C(=O)O[C@H](c4ccoc4)C[C@]3(C)[C@H]2C1=O`, in assay [1], the Ki is greater than 10 µM.
Compound `COC(=O)[C@@H]1C[C@H](N(C)C)C(=O)[C@H]2[C@@]1(C)CC[C@H]1C(=O)O[C@H](c3ccoc3)C[C@]21C` had a Ki in assay [1] of 0.168 µM. In assay [2], the EC50 was 0.24 µM. Moreover, the Efficacy in assay [3] was determined as 110%.
In turn, `CNC[C@@H]1C[C@H](OC(C)=O)C(=O)[C@@H]2C3(C)C[C@@H](c4ccoc4)OC[C@@H]3C(=O)C[C@@]12C` (stereo partly drawn) had a Ki in assay [1] greater than 10 µM.
Compound `CCN(C(C)=O)[C@@H]1C[C@@H](C(=O)OC)[C@]2(C)CC[C@H]3C(=O)O[C@H](c4ccoc4)C[C@]3(C)[C@H]2C1=O` came in with a Ki in assay [1] of 0.24 µM. Also, in assay [2], the EC50 amounted to 0.641 µM. Besides, the Efficacy in assay [3] stood at 95%.
